Measured values from ChEMBL document CHEMBL1629563, “Pharmacokinetic and safety evaluation of BILR 355, a second-generation nonnucleoside reverse transcriptase inhibitor, in healthy volunteers” (Antimicrob Agents Chemother, 2008).

Assays:
Homo sapiens [1] = test: Toxicity in healthy human assessed as occurrence of frequent bowel movements at 1 mg, po administered as single dose relative to control; format: organism-based; settings: in vivo
[2] = Half life in healthy human at 50 mg, po administered as single dose coadministered with 100 mg of ritonavir; format: ADME, organism-based; settings: in vivo
[3] = Mean residence time in healthy human at 5 mg, po administered as single dose coadministered with 100 mg of ritonavir; format: ADME, organism-based; settings: in vivo
[4] = Apparent volume of distribution in terminal phase in healthy human at 50 mg, po administered as single dose coadministered with 100 mg of ritonavir; format: ADME, organism-based; settings: in vivo, read-out: Vz/F
Outline: (§1)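 Healthy male volunteers, fasted overnight, got one oral dose of BILR 355 in PEG solution with 200 ml water. Ritonavir 100 mg was given 10 h before and again with the dose. Plasma was sampled (EDTA) from predose to 144 h and assayed by validated LC-MS/MS. Cmax and Vz/F came from noncompartmental analysis. Vss/F = CL/F·(MRTp.o. − 1/Ka), with Ka from compartmental modelling.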

[5] = Apparent volume of distribution at steady state in healthy human at 62.5 mg, po administered as single dose coadministered with 100 mg of ritonavir; format: ADME, organism-based; settings: in vivo, read-out: Vss/F; outline: as §1
[6] = Renal clearance in healthy human at 12.5 mg, po administered as single dose coadministered with 100 mg of ritonavir by high-pressure liquid chromatography-tandem mass spectrometry/mass spectrometry method; format: ADME, organism-based, Kidney; settings: in vivo, read-out: CL_renal (converted)
[7] = Renal clearance in healthy human at 50 mg, po administered as single dose coadministered with 100 mg of ritonavir by high-pressure liquid chromatography-tandem mass spectrometry/mass spectrometry method; format: ADME, organism-based, Kidney; settings: in vivo, read-out: CL_renal (converted)
[8] = Renal clearance in healthy human at 75 mg, po administered as single dose coadministered with 100 mg of ritonavir by high-pressure liquid chromatography-tandem mass spectrometry/mass spectrometry method; format: ADME, organism-based, Kidney; settings: in vivo, read-out: CL_renal (converted)
[9] = Renal clearance in healthy human at 87.5 mg, po administered as single dose coadministered with 100 mg of ritonavir by high-pressure liquid chromatography-tandem mass spectrometry/mass spectrometry method; format: ADME, organism-based, Kidney; settings: in vivo, read-out: CL_renal (converted)
Outline: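 Healthy male volunteers, fasted overnight, got one oral dose in PEG solution with 200 ml water. Ritonavir 100 mg was given 10 h before and again with the dose. Urine was collected quantitatively over 0–6, 6–24 and 24–72 h and stored at −20°C, then assayed by validated HPLC-MS/MS. CLR = amount excreted unchanged over an interval / plasma AUC over the same interval.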

[10] = Drug excretion in healthy human urine assessed as unchanged drug at 87.5 mg, po administered as single dose coadministered with 100 mg of ritonavir by high-pressure liquid chromatography-tandem mass spectrometry/mass spectrometry method; format: ADME, organism-based; settings: read-out: Drug uptake
Outline: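 Ritonavir 100 mg was given 10 h before and with one oral dose of BILR 355 in PEG solution. Urine was collected by weight as predose blank, then 0-6, 6-24 and 24-72 h, stored at −20°C and assayed by LC-MS/MS. fe = unchanged drug excreted (Ae) as a percentage of dose. Line 50: high-fat breakfast 30 min before dosing.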

Homo sapiens [11] = test: Toxicity in healthy human assessed as occurrence of aphthous stomatitis at 62.5 mg, po administered as single dose coadministered with 100 mg of ritonavir; format: organism-based; settings: in vivo
Homo sapiens [12] = test: Toxicity in healthy human assessed as occurrence of fatigue at 12.5 mg, po administered as single dose coadministered with 100 mg of ritonavir; format: organism-based; settings: in vivo
Homo sapiens [13] = test: Toxicity in healthy human assessed as occurrence of fatigue at 75 mg, po administered as single dose coadministered with 100 mg of ritonavir; format: organism-based; settings: in vivo
[14] = AUC (0 to infinity) in healthy human at 50 mg, po administered as single dose; format: ADME, organism-based; design: dose 50 mg, time infinity, route oral; settings: plasma
Outline: (§2)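 Healthy male volunteers, six active plus two placebo per dose group, single oral dose in PEG solution with 200 ml water after overnight fast; breakfast 60 to 90 min post-dose. EDTA plasma sampled predose to 144 h. Assayed by validated LC-MS/MS after protein precipitation. Noncompartmental analysis, AUC by linear up/log down trapezoidal rule; Vss = CL/F·(MRTp.o. − 1/Ka).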

Homo sapiens [15] = test: AUC (0 to infinity) in healthy human at 75 mg, po administered as single dose; format: ADME, organism-based, Plasma; design: dose 75 mg, route oral, time infinity; settings: in vivo; outline: as §2
[16] = Apparent oral clearance in healthy human at 50 mg, po administered as single dose; format: ADME, organism-based; settings: in vivo; outline: as §2
Homo sapiens [17] = test: Ratio of Cmax in human at 25 mg, po in presence of 100 mg of ritonavir to Cmax in human at 25 mg, po; format: ADME, organism-based; settings: in vivo
Homo sapiens [18] = test: Ratio of Cmax in human at 50 mg, po in presence of 100 mg of ritonavir to Cmax in human at 50 mg, po; format: ADME, organism-based; settings: in vivo
Homo sapiens [19] = test: Ratio of Cmax in human at 75 mg, po in presence of 100 mg of ritonavir to Cmax in human at 75 mg, po; format: ADME, organism-based; settings: in vivo
Homo sapiens [20] = test: Toxicity in healthy human assessed as occurrence of abdominal pain at 25 mg, po administered as single dose relative to control; format: organism-based, Abdomen; settings: in vivo
[21] = Mean residence time in healthy human at 75 mg, po administered as single dose; format: ADME, organism-based; settings: in vivo
[22] = Apparent volume of distribution at steady state in healthy human at 75 mg, po administered as single dose; format: ADME, organism-based; settings: in vivo, read-out: Vss/F
Outline: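 Single fasting oral dose of BILR 355 in PEG solution with 200 ml tap water, given to healthy males. Standard breakfast came 60-90 min after the dose. EDTA plasma was sampled predose to 144 h, stored below −18°C and assayed by LC-MS/MS after protein precipitation. Noncompartmental analysis gave Vz/F. Vss/F = CL/F·(MRTp.o. − 1/Ka), with Ka from compartmental modelling.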

[23] = Drug excretion in healthy human urine assessed as unchanged drug at 25 mg, po administered as single dose by high-pressure liquid chromatography-tandem mass spectrometry/mass spectrometry method; format: ADME, organism-based; settings: read-out: Drug uptake
Outline: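 Urine was collected by weight after one oral dose of BILR 355 in PEG solution in fasted healthy males. Intervals were predose blank, 0-6, 6-24 and 24-72 h, with the bladder voided before each. Aliquots were stored at −20°C and assayed by LC-MS/MS. fe = amount of unchanged drug excreted (Ae) as a percentage of the administered dose.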

[24] = AUC (0 to last) in high fat fed healthy human at 50 mg, po administered as single dose coadministered with 100 mg of ritonavir; format: ADME, organism-based; design: dose 50 mg, route oral, time 0 - last; settings: plasma
Outline: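 Fed cohort of 6 healthy men given an FDA-type high-fat breakfast (about 150, 250 and 500 to 600 cal from protein, carbohydrate and fat) 30 min before dosing. Ritonavir 100 mg given 10 h earlier and again with the single oral dose in PEG solution. Plasma sampled to 144 h, LC-MS/MS, noncompartmental analysis.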

[25] = Cmax in healthy human at 75 mg, po administered as single dose coadministered with 100 mg of ritonavir by high-pressure liquid chromatography-tandem mass spectrometry/mass spectrometry method; format: ADME, organism-based; design: dose 75 mg, route oral; settings: in vivo; outline: as §1
[26] = Tmax in healthy human at 75 mg, po administered as single dose coadministered with 100 mg of ritonavir; format: ADME, organism-based; settings: in vivo
[27] = Half life in healthy human at 37.5 mg, po administered as single dose coadministered with 100 mg of ritonavir; format: ADME, organism-based; settings: in vivo
Homo sapiens [28] = test: Toxicity in healthy human assessed as occurrence of nausea at 50 mg, po administered as single dose relative to control; format: organism-based; settings: in vivo

Molecule `CCN1c2ncc(CCOc3cc[n+]([O-])c4ccccc34)cc2C(=O)N(C)c2cccnc21` [BILR 355] has an Activity (Homo sapiens [1]) of 0%, a half-life [2] of 11.5 h and an MRT [3] of 24.8 h. The Vd/F [4] was 129 L, the Vd/F [5] was 113 L and the CL renal [6] was 7.3 mL/min. The CL renal [7] was 4.87 mL/min, the CL renal [8] was 5.85 mL/min and the CL renal [9] was 8.2 mL/min. The dose excreted [10] was 5.96%, the Activity (Homo sapiens [11]) was 0% and the Activity (Homo sapiens [12]) was 0%. The Activity (Homo sapiens [13]) was 0%, the AUC(0-inf) [14] was 419 ng·h/mL and the AUC (Homo sapiens [15]) was 779 ng·h/mL. The CL/F [16] was 2150 mL/min, the Ratio (Homo sapiens [17]) was 5.4 and the Ratio (Homo sapiens [18]) was 2.9. It also gave a Ratio (Homo sapiens [19]) of 2.3, an Activity (Homo sapiens [20]) of 16.7% and an MRT [21] of 2.95 h. For the same molecule, the Vd/F [22] was 608 L, the dose excreted [23] was 0.405% and the AUC(0-t) [24] was 7970 ng·h/mL. For the same molecule, the Cmax [25] was 812 ng/mL, the Tmax [26] was 1.63 h and the half-life [27] was 11 h. For the same molecule, the Activity (Homo sapiens [28]) was 0%.
